Screens deposited in PubChem BioAssay by several laboratories.
NadD inh: blocks S. aureus nicotinate mononucleotide adenylyltransferase. inhibition, % at 20 µM. AID 602399. purified NadD enzyme, colorimetric absorbance read-out. 360,000 tested, 0.78% active; in the data active = inhibition above about 26%
rCAG binder: r(CAG) repeat RNA binding; TO-PRO-1 dye displacement fluorescence; inhibition, % at 3 µM; 370,000 tested, 1.3% active; AID 651821;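 active = inhibition above the plate cutoff, the mean of all test compounds on that plate plus 3 SD, cut at about 35% in these data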;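 also: higher means more dye released from RNA so lower well fluorescence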
Scp-1 inhibitor: blocks human Scp-1 phosphatase activity; 340,000 tested, 0.88% active; Q9GZU7; Recombinant Scp1, phosphopeptide, malachite green phosphate absorbance; inhibition, % at 20 µM;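 active = inhibition above about 50% at 20 µM, limit read from the data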
Target sequence (Q9GZU7 76-261 limits assumed): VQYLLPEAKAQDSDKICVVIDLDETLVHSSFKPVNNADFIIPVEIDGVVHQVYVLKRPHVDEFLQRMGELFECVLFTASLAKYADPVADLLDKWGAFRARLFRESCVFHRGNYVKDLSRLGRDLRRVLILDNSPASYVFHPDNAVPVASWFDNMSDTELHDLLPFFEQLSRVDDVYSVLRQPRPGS
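Times: enzyme reaction 45 min at room temperature, colour 5 min, stabilisation 30 min. Material: SCP-1 catalytic fragment, aa 76-261. Medium: Acidic Tris acetate buffer with magnesium and detergent. Signal: colorimetric free-phosphate detection, absorbance 630 nm. Read-out basis: % inhibition of SCP-1 phosphate liberation. Reagent: Phosphorylated 17-residue peptide substrate.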
STEP block: blocks human striatal-enriched tyrosine phosphatase. recombinant STEP, OMFP fluorogenic substrate, fluorescence. inhibition, % at 20 µM. P54829. 360,000 tested, 0.25% active;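 active = inhibition at 20 µM, scaled per plate between control wells, above about 37%, limit read from the data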
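System: STEP phosphatase, cell-free reaction; Buffer or medium: Bis-Tris pH 6.0 buffer with DTT, detergent; Incubation: 20 min at room temperature, dark; Measured by: fluorescence, 480/540 nm.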
LMPTP block: LMPTP (human) inhibition; P24666; recombinant LMPTP-A, OMFP fluorogenic substrate, fluorescence intensity; inhibition, % at 20 µM; 360,000 tested, 0.22% active;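 active = compounds that cut the enzyme signal by at least half of the control window in the single-dose screen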
Target sequence (P24666 whole entry, looked up): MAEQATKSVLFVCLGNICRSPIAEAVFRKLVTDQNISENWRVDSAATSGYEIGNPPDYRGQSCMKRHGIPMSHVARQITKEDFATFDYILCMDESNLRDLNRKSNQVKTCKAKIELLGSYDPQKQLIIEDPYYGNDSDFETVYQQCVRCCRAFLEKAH
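test system = LMPTP-A | amount = 0.625 nM LMPTP-A final | reagent = fluorogenic phosphatase substrate OMFP at 400 µM final | incubation = 50 min at room temperature | benchmarks = no-enzyme low control, uninhibited high control | medium = Bis-Tris pH 6.0, DTT, detergent | signal = fluorescence intensity of OMFP turnover product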
Large screens that a line does not name were inactive; ! = not active in a repeat. Hits are enriched below; roughly 2.6% of the tested compounds scored in any of these assays.

COc1ccc(C(=O)OCCCN(C)C2CN(Cc3cn(Cc4ccc([N+](=O)[O-])cc4)nn3)S(=O)(=O)C2)cc1OC (stereo not drawn)	none (no result: NadD inh, Scp-1 inhibitor, STEP block, LMPTP block)
Cc1cc(NS(=O)(=O)c2ccc(NC(=O)Cc3cccs3)cc2)no1	none (no result: rCAG binder)
C#CCOCCOCCOCCNc1nc(N2CCN(C(=O)CCCCCCCCCCNC(=O)[C@H](CCCCN)n3cc(C[C@@H](C)CC)nn3)CC2)nc(N2CCN(C(=O)CCCCCCCCCCNC(=O)[C@@H]([C@H](C)O)n3cc(C)nn3)CC2)n1	NadD inh 43.4 (no result: rCAG binder)
Cc1ccccc1C(=O)N1CCc2cc(-c3nc(NC(=O)Cc4ccc5c(c4)OCO5)sc3C)ccc21	NadD inh 46.7 (no result: rCAG binder)
COc1ccc(NC(=O)CN2C(=O)S/C(=C/c3cccn3-c3ccc(C(=O)O)cc3)C2=O)cc1	STEP block 86.1, LMPTP block 77.3 (no result: Scp-1 inhibitor)
Cc1occc1-c1nnc(SCC(=O)N[C@@H]2CCc3ccccc32)n1-c1ccccc1	none (no result: NadD inh, Scp-1 inhibitor, STEP block, LMPTP block)
CSc1ccc(C2=C/C(=C3/SC(=S)NC3=O)c3ccccc3O2)cc1	NadD inh 37.9
COc1ccc(CNc2nc(NCc3ccc(OC)cc3)c3[nH]cnc3n2)cc1	LMPTP block 77.5
Oc1ccccc1C(Nc1nccs1)c1ccc2cccnc2c1O (stereo not drawn)	NadD inh 36.7
COc1cccc(CN2C(=O)C(C)Oc3ccccc32)c1 (stereo not drawn)	none
CCN=C(N/N=C/c1ccc([N+](=O)[O-])cc1)SC	Scp-1 inhibitor 104
CC(C)N(C(N)=NC(=O)OCc1ccccc1)C(C)C	none (no result: NadD inh, Scp-1 inhibitor, STEP block, LMPTP block)
CCCCNC(=O)C[C@H]1C[C@@]2(C(=O)OC)C(=C[C@H](C(C)C)O[C@@H]2C2CC2)N(CCC2=CCCCC2)C1=O	none (no result: NadD inh, Scp-1 inhibitor, STEP block, LMPTP block)
CCN(CC(=O)Nc1c(F)cccc1F)C(=O)c1ccc2ccccc2n1	none
CSCCCNC(=O)Cn1nc(Cc2ccncc2)c2ccccc2c1=O	none (no result: NadD inh, Scp-1 inhibitor, STEP block, LMPTP block)
C#CCOCCOCCOCCNc1nc(N2CCN(C(=O)CCCCCCCCCCNC(=O)[C@@H](CCC(=O)O)n3cc(CCCCCN)nn3)CC2)nc(N2CCN(C(=O)CCCCCCCCCCNC(=O)[C@H](CCCCN)n3cc(C[C@@H](C)CC)nn3)CC2)n1	NadD inh 36.2 (no result: rCAG binder)
CN(CC(=O)Nc1cccc(F)c1)C(=O)c1cc(-c2ccco2)nc2ccccc12	Scp-1 inhibitor 82.6
COc1ccc(/C=C2\CN(Cc3ccccc3)C/C(=C\c3ccc(OC)cc3OC)C2=O)c(OC)c1	NadD inh 28.9
O=C(NC1CCCC1)N1CCC(c2nc3ccc(Cl)cc3[nH]2)CC1	none (no result: NadD inh, Scp-1 inhibitor, STEP block, LMPTP block)
COc1ccc(-c2c(-c3ccccc3OC)sc3ccccc23)cc1OC	none
O=c1cc2oc3cc(O)c(O)cc3c(-c3ccccc3O)c-2cc1O	NadD inh 46, LMPTP block 67 (no result: rCAG binder)
CCOc1cc(/C=C2\C(=N)N3N=C(C)SC3=NC2=O)ccc1OCCOc1cccc(OC)c1	NadD inh 45
O=C1NC(=Nc2ccc(O)cc2)S/C1=C/c1ccco1	none
Cc1ccccc1C(=O)N(C)[C@H]1C[C@H]2c3[nH]c4c(-c5ccccc5)cccc4c3CCN2C[C@H]1[C@H](C)O	none (no result: NadD inh, Scp-1 inhibitor, STEP block, LMPTP block)
O=S(=O)(c1ccc2nc(-c3ccco3)c(-c3ccco3)nc2c1)N1CCOCC1	rCAG binder 69.3
O=c1c2cc(F)ccc2sn1-c1ccc(F)cc1	Scp-1 inhibitor 80.8 (no result: rCAG binder)
CCCCCCc1c(C)c2ccc(OCC(=O)N3CCC[C@H]3C(=O)O)c(C)c2oc1=O	rCAG binder 41.5
CCCN(CCC)S(=O)(=O)c1ccc(NS(C)(=O)=O)cc1	none
N#Cc1ccccc1NC(=O)C1SC(=Nc2ccccc2)C(C(=O)Nc2ccc(Cl)cc2)=C1N (stereo not drawn)	rCAG binder 37.4
Cc1ccccc1NC(=O)c1cc(-c2ccco2)nc2ccccc12	Scp-1 inhibitor 84.1
Cc1ccc(-c2csc3nnc(SCC(=O)Nc4nsc(-c5ccccc5)n4)n23)cc1	none
COc1ccc(S[C@]2(C(=O)N3CCN(c4ncccn4)CC3)CC(=O)N(S(=O)(=O)c3ccc(F)cc3)[C@@H]2c2ccc(OC)cc2)cc1	none (no result: NadD inh, Scp-1 inhibitor, STEP block, LMPTP block)
N#Cc1cccc(NC(=O)OC2CCC23CCC(c2ccccc2)CC3)c1 (stereo not drawn)	none (no result: NadD inh, Scp-1 inhibitor, STEP block, LMPTP block)
O=C1N[C@@H](Cc2c[nH]c3ccccc23)COC(=O)[C@@H](Cc2ccc(F)cc2)C/C=C\C[C@H]1CC(=O)N(CCO)Cc1ccccc1	none
COc1ccc(-n2sc3ccc(F)cc3c2=O)cc1	Scp-1 inhibitor 80.9
Nc1cccc2c(O)cc(S(=O)(=O)O)cc12	Scp-1 inhibitor 92.9, STEP block 92.4, LMPTP block 77.7 (no result: rCAG binder)
